Bioassay records (PubChem)
Compounds with a hit are over-represented: about 3% of the library has one in this group of screens.
NPY-Y2 PAM-ag – NPY-Y2 potentiators or agonists, primary screen, cell-based | cells expressing NPY-Y2, potentiator/agonist read-out | 220,000 compounds, 0.45% hits | activation, % at 3.6 µM | AID 1359, 2008 | Neuropeptide Y receptor type 2 (Homo sapiens), P49146; in the data active means activation above about 27%;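 further: cells stimulated with NPY near EC25 plus isoproterenol at EC100; 0% = vehicle plus submaximal agonist and 100% = vehicle plus saturating agonist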
Hsp70 activator – Hsp70 transcriptional activators, primary screen, cell-based, HeLa, Hsp70 promoter luciferase, luminescence, 10 µM; HeLa Hsp70 promoter luciferase reporter; scaled: vehicle 0, proteasome-inhibitor control 100%; activation, % at 10 µM; 200,000 compounds, 0.04% hits;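 active means activation above the mean across all tested compounds plus 3 SD, cutoff set per campaign, cut at about 5.5% in these data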;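 further: 100% = MG132 at 30 µM as the positive control and 0% = DMSO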
Wee1 stabilizer – Wee1 degradation inhibitors, primary screen, cell-based, HeLa, Wee1K328M-luciferase, luminescence; HeLa Luc-Wee1K328M stability; 100% = proteasome inhibitor MG132 effect; reporter increase, % at 5 µM; 220,000 compounds, 1.2% hits; AID 1321, 2008;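 active means activation above the mean of all tested compounds plus 3 SD, set per screening run, cut at about 8.8% in these data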;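 further: cells exposed to compound for 20 h before luminescence read; 0% = DMSO alone and 100% = MG132 at 30 µM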
NPY1 pot ag – NPY-Y1 receptor potentiators or agonists, primary screen, cell-based | Neuropeptide Y receptor type 1 (Homo sapiens), P25929 | NPY-Y1 expressing cells, potentiator/agonist activation | activation, % at 3.6 µM | 220,000 compounds, 0.37% hits | AID 1304, 2008; in the data active means activation above about 33%, passing the limit was not always enough;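 further: cells stimulated with NPY at EC10 then isoproterenol at EC100; 0% = low agonist plus stimulus and 100% = saturating agonist plus stimulus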
NPY-Y1 antag – NPY-Y1 receptor antagonists, primary screen, cell-based; Neuropeptide Y receptor type 1 (Homo sapiens), P25929; HEK293-CNG Y1 cells, membrane potential fluorescence; NPY at EC95, then isoproterenol; inhibition, % at 3.6 µM; 200,000 compounds, 1% hits;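 active means inhibition above the campaign mean inhibition of all tested compounds plus 3 SD, cut at about 20% in these data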;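 further: 0% = DMSO wells given NPY plus isoproterenol and 100% = isoproterenol alone without NPY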
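Material: HEK293 Y1/CNG channel cell line; also added: NPY (25 nM), isoproterenol (1 µM), Ro 20-1724 (25 µM); doses: one concentration, 3.6 µM, in 0.4% DMSO; schedule: compound incubation 1 h at room temperature, readout 45 min post-stimulation; technique: membrane potential fluorescence; measure: fluorescence ratio normalized to % inhibition between controls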
NPY-Y2 antag – NPY-Y2 receptor antagonists, primary screen, cell-based | 140,000 compounds, 0.99% hits | NPY-Y2 expressing cells, antagonist mode | inhibition, % at 2.7 µM | AID 793, 2007; in the data active means inhibition above about 17%;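 further: 0% = vehicle with agonist challenge and 100% = reference antagonist with challenge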
Active calls of the source: *; / = not tested or not shown.

SMILES	NPY-Y2 PAM-ag	Hsp70 activator	Wee1 stabilizer	NPY1 pot ag	NPY-Y1 antag	NPY-Y2 antag
Cc1cc(C)cc(N(C(=O)CNS(=O)(=O)c2ccccc2)C(C(=O)NCc2ccccc2)c2ccc(C)o2)c1 (stereo not given)	-10	0	11*	9	11	11
Cc1ccc(Cn2nc(C)c3cc(C(=O)OCC(N)=O)sc32)cc1	-22	0	9.8*	-36	11	6
Cc1ccc(-c2cn(S(=O)(=O)c3cccc4nsnc34)nc2N)cc1	-17	0	-1	-5	-2	5
CC(=O)c1ccc(-n2c(-c3cc(-c4ccsc4)n[nH]3)n[nH]c2=S)cc1	-5	0	-1	1	9	/
CN1C(=S)N2CCCN2C1c1ccccc1 (stereo not given)	3	/	1	21	/	/
CCCN(CCC)C(=O)CSc1nc2ccccc2c(=O)n1C1CCCC1	9	0	3	-22	29*	25*
COc1ccc(NC(=O)Cc2ccccc2)cn1	0	0	0	9	2	/
CCCN(CCC)C(=O)c1ccc2c(c1)N(Cc1ccccc1)C(=O)CS2=O (stereo not given)	7	0	-3	0	2	0
O=C1CN(C(=O)COc2cccc(F)c2)c2ccccc2N1	-3	0	-3	-21	1	-2
O=C(CC1CCCCC1)OCn1nnc2ccccc2c1=O	103*	0	0	107*	0	1
CCCCC(=O)Nc1ccccc1Oc1ccccc1	5	0	6	4	2	/
Cc1ccc(/C=N/NC(=O)Cn2cnc3c2c(=O)n(C)c(=O)n3C)s1	-9	0	-2	10	-2	4
Cn1nnnc1SCC1=C(C(=O)O)N2C(=O)[C@@H](NC(=O)[C@H](O)c3ccccc3)[C@H]2SC1	9	0	-4	-8	0	-1
O=C1Nc2ccccc2N(O)N1c1ccc(S(=O)(=O)N2CCCCCC2)cc1	-14	0	9.7*	3	1	3
Cc1cccc(Oc2nc(CN3CCOCC3)nc3sc4c(c23)CCCC4)c1	-3	0	-3	-22	20*	29*
c1ccc(-c2nc(-c3nccc4ccccc34)oc2-c2ccccc2)cc1	-10	/	6	-10	/	/
CCCCc1ccc(NC(=O)CSC2=C(C#N)C(c3ccco3)C3=C(CCCC3=O)N2)cc1 (stereo not given)	98*	0	-3	99*	-14	-2
O=C(CSc1ncnc2ccccc12)NCC(=O)c1ccccc1	3	0	10*	-7	3	/
COCC(=O)Nc1ccc(F)cc1	-4	0	-5	-17	3	/
COc1ccc(OCc2nc(C#N)c(N3CCN(c4ccc(OC)cc4)CC3)o2)cc1	-19	0	-1	-23	37*	25*
O=C(C1CCCN(Cc2nc(-c3cccs3)no2)C1)N1CCOCC1 (stereo not given)	-10	0	-4	0	-3	/
COc1ccc(CN(C(=O)c2nsc(Cl)c2Cl)C(C(=O)NC2CCCC2)c2ccc(OC)cc2)cc1 (stereo not given)	-17	0	-2	-36	33*	23*
CCOC(=O)C(Cc1ccccc1)c1ccnc2nc(N)nn12 (stereo not given)	-4	0	-1	10	-4	/
COc1ccc(-n2ccnc2SCC(=O)NC2CCCC2)c(OC)c1	-11	0	2	-7	-4	/
CC(=O)Nc1ccc(CN2CCN(CCc3ccccc3)C(CCO)C2)cc1 (stereo not given)	-20	0	-2	-11	9	/
